{"source": "ChEMBL document CHEMBL2380239", "about": "“Novel ROS-activated agents utilize a tethered amine to selectively target acute myeloid leukemia” (Bioorg Med Chem Lett, 2013)", "key": {"[1]": {"tested_on": "HeLa", "test": "Cytotoxicity against human HeLa cells after 48 hrs by MTT assay", "type": "functional, cell-based"}, "[2]": {"test": "Therapeutic index, ratio of IC50 for human CD34-positive blood stem/progenitor cells to IC50 for human MA9.3 cells", "details": "CD34-positive blood stem/progenitor cells versus MA9.3 cells, read-out: Ratio IC50", "in_short": "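Cytotoxicity was measured in parallel on non-cancerous human CD34+ blood stem/progenitor cells (UCB) and on the MA9.3 AML line, which was made by introducing the MLL-AF9 oncogene into human CD34+ cells. The index is IC50 in CD34+ cells divided by IC50 in MA9.3, reported as mean ± error.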"}, "[3]": {"test": "Cytotoxicity against human CD34-positive blood stem/progenitor cells after 48 hrs by MTT assay", "type": "cell-based", "in_short": "(§1)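 Non-transformed human CD34+ blood stem/progenitor cells from umbilical cord blood were run alongside MA9.3, an AML line made by introducing the MLL-AF9 oncogene into human CD34+ cells. IC50 was determined on each cell type. Therapeutic index is the ratio between the MA9.3 and CD34+ IC50 values.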"}, "[4]": {"test": "Cytotoxicity against human MA9.3 cells after 48 hrs by MTT assay", "type": "functional, cell-based", "in_short": "as §1"}}, "data": [{"molecule": "Oc1ccc(OCCNc2ccccc2)cc1", "values": [{"measurement": "IC50", "setting": "[1]", "value": 30, "unit": "µM"}]}, {"molecule": "CN(CCCCCOc1ccc(O)cc1)c1ccccc1", "values": [{"measurement": "IC50", "setting": "[1]", "value": 13, "unit": "µM"}]}, {"molecule": "CCN(CCOc1ccc(O)cc1)c1ccccc1", "values": [{"measurement": "IC50", "setting": "[1]", "value": 23, "unit": "µM"}]}, {"molecule": "CN(CCCBr)c1ccccc1", "values": [{"measurement": "IC50", "setting": "[1]", "value": "> 125", "unit": "µM"}]}, {"molecule": "CC(C)N(CCOc1ccc(O)cc1)c1ccccc1", "values": [{"measurement": "IC50", "setting": "[1]", "value": 53, "unit": "µM"}]}, {"molecule": "CCOc1ccc(O)cc1", "note": "[1-hydroxy-4-ethoxybenzene]", "values": [{"measurement": "IC50", "setting": "[1]", "value": "> 125", "unit": "µM"}]}, {"molecule": "O=C(O)CCCc1ccc(N(CCCl)CCCl)cc1", "note": "[CHLORAMBUCIL]", "values": [{"measurement": "selectivity ratio", "setting": "[2]", "value": 1.3}, {"measurement": "IC50", "setting": "[3]", "value": 11, "unit": "µM"}, {"measurement": "IC50", "setting": "[4]", "value": 8.7, "unit": "µM"}]}, {"molecule": "CN(CCOc1ccc(O)cc1)c1ccccc1", "values": [{"measurement": "IC50", "setting": "[1]", "value": 18, "unit": "µM"}]}]}
